High-throughput results: PubChem, several laboratories
T cell HTS: modulators of CD8 T cell-vesicle binding, primary screen, mouse 2C CD8+ T cells, flow cytometry; response (vesicle binding), % at 7 µM; 2C CD8+ T cell-vesicle binding; active compounds read low; 0.068% of 330,000 active; AID 2052, 2009;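 active = response, share of CD8 T cells binding vesicles, and their 90th percentile fluorescence all below set limits, cut at about 80% in these data, passing the limit was not always enough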;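 also: values below 100% mean blocked vesicle binding to the CD8+ T cells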
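Incubation: binding step 1.5 h, 37 °C, antibody labelling 20 min, ice; system: murine 2C transgenic CD8+ T lymphocytes; technique: cytometric PE anti-B7-1 and Alexa647 anti-CD8 signals after 1% paraformaldehyde fixation; also added: QL9-charged Drosophila Ld/ICAM-1/B7-1 vesicles; control set: naked versus QL9-loaded vesicles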
Glyco luc inh: increase of ERlucT glycosylation luciferase signal, primary screen, N-linked glycosylation inhibitor project, D54 ERlucT cells, luminescence, set 2; D54 ERlucT glycosylation luciferase reporter, 24 h; percent of 100 nM tunicamycin response; reporter increase, % at 12.5 µM; 0.23% of 360,000 active; AID 588692, 2011;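 active = mean luciferase reporter signal, scaled so untreated is 0 and the glycosylation-blocking control 100, at or above a set limit in every replicate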;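 also: luciferase carries N-glycosylation sites so blocking glycosylation raises the light; 0% = median of neutral control wells and 100% = median of 100 nM tunicamycin wells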
ALR inh: inhibitors of human ALR sulfhydryl oxidase, primary screen, biochemical, H2O2 detection, HRP-luminol luminescence, single point; inhibition, % (concentration not given with the values); FAD-linked sulfhydryl oxidase ALR (Homo sapiens), P55789; 3.8% of 290,000 active; purified ALR, DTT oxidation;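 active = mean replicate inhibition above about 79%, with every replicate also reaching it, limit read from the data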
Target sequence (P55789 whole entry, looked up): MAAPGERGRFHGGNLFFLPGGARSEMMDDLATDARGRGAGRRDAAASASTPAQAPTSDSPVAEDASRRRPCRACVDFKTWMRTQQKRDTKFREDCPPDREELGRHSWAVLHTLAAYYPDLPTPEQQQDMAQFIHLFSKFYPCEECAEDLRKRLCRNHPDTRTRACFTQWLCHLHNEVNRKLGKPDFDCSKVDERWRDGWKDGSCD
Starred values were filed as active, the others as inactive; i = inactive; nt = no result shown. Shown is part of a subset that was picked to be rich in hits.

SMILES | T cell HTS | Glyco luc inh | ALR inh
Cc1cnc(C(=O)OC(C(=O)c2c[nH]c3ccccc23)c2ccccc2)cn1 (configuration not stated) | 352 | 1 | -1
O=C(COc1ccc(F)cc1Br)Nc1ccccc1N1CCOCC1 | nt | -5 | nt
CCN1CCN(c2c(/C=C3\SC(=S)N(Cc4ccco4)C3=O)c(C)c(C#N)c(=O)n2C)CC1 | 907 | -4 | 3
COc1ccc(N2CCN(C(=O)Cc3ccc(C)cc3)CC2)cc1 | 110 | -2 | 80*
CCC(=O)Oc1ccc(NC(=O)c2ccc(S(=O)(=O)N3CCCC3)cc2)cc1 | nt | -1 | nt
O=C1C=C(c2ccc(Oc3ccccc3)cc2)C[C@@H](c2ccc3c(c2)OCO3)C1 | 310 | -2 | -25
Cc1ccc(C)c(NC(=O)CSc2nc3c(c(=O)n2C)SC(C)C3)c1 (configuration not stated) | 566 | -1 | 48
COc1ccc(NC(=O)CSc2nc3[nH]ncc3c(=O)n2-c2ccccc2OC)cc1OC | 129 | 5 | -16
COc1ccc(S(=O)(=O)N2CCOCC2)cc1NC(=O)CN1C(=O)NC2(CCCCC2C)C1=O (configuration not stated) | 213 | 1 | nt
Cc1ccc2[nH]c(=O)c(CN(C(=O)c3cccs3)c3ccccc3)cc2c1 | 187 | -5 | 1
COc1ccc(Br)cc1CSC(=N)N | 197 | 5 | 99*
COc1cc(OC)cc(-c2nnc(SCc3cccnc3)o2)c1 | 213 | 7 | -4
CCC(C(=O)O)n1cnc2scc(-c3ccc(C)c(C)c3)c2c1=O (configuration not stated) | 237 | -2 | 93*
CC1(C(=O)NCc2cccs2)Cc2c(-c3ccccc3)ccnc2O1 (configuration not stated) | nt | 17 | nt
CCN(CC(=O)Nc1ccc(NC(C)=O)cc1)C(=O)c1sc2nc3n(c(=O)c2c1C)CCC3 | 312 | 1 | nt
CCS(=O)(=O)Nc1c(C(=O)O)[nH]c2ccccc12 | 672 | 4 | 99*
CCCCCCCCCCCCCCCCCCNc1ccn(C2OC(COP(=O)(O)OCC3OC(n4cc(F)c(=O)[nH]c4=O)CC3O)C(O)C2O)c(=O)n1 (configuration not stated) | nt | 35* | nt
Cn1ccnc1SCC(=O)c1ccc2ccccc2c1 | 311 | -7 | 99*
COc1cccc(CN(C)C(=O)CCC(=O)c2cc(Br)ccc2OC)c1 | 184 | -3 | -5
O=C(CCNS(=O)(=O)c1ccc2nsnc2c1)N1CCN(c2ccncc2)CC1 | 291 | 0 | 3
Cc1ccc(-c2csc(=S)[nH]2)cc1 | 381 | 2 | 64
O=C(N/N=C/c1ccc(N2CCOCC2)s1)c1ccccc1Cl | 180 | 4 | 88*
COc1ccc(CNC(=O)CCC(=O)n2ncc3cc(C)ccc32)cc1 | 471 | 2 | -4
CCOC(=O)c1sc(NC(=O)CCN2CCC(C)CC2)c(C(=O)OCC)c1C | 321 | -1 | 19
O=C(CSCc1ccc([N+](=O)[O-])cc1)NC1CCCCCC1 | i | 0 | 99*
SMILES | T cell HTS | Glyco luc inh | ALR inh
Cc1cccc(N2CCN(C(=O)c3nn(C)c4c3CS(=O)(=O)c3ccccc3-4)CC2)c1C | 199 | 3 | 1
COc1cc(CNc2ccc(C)c(C)c2)cc(OC)c1OC | 229 | 22 | 97*
COc1ccc(S(=O)(=O)Cc2ccc(C(=O)N3CCN(c4ccccc4)CC3)o2)cc1 | 540 | -2 | 89*
COc1cc(/C=N/NC(=O)c2cc(C)oc2C)cc(OC)c1OC | 332 | 3 | 0
CCOc1ccc(-n2c([S-])c(C(=O)Nc3ccc(S(=O)(=O)N4CCOCC4)cc3)[n+]3cc(C(N)=O)ccc23)cc1 | 297 | -6 | nt
O=c1nc(Oc2ccccc2)nc2ncccn12 | nt | 0 | nt
COc1ccc(/C=C2\C(=N)N3N=C(CC(=O)N4CCOCC4)SC3=NC2=O)cc1 | i | 1 | -6
COc1ccc(/C=N/NC(=O)c2cc3c(OC)ccc(OC)c3[nH]2)cc1O | 217 | 20 | 66
O=S(=O)([N-]c1nc2ccccc2nc1-n1cc[n+](Cc2ccccc2)c1)c1ccccc1 | 192 | 40* | 2
COc1ccc(-c2cc(=O)oc3c(O)c(O)ccc23)cc1 | 273 | -2 | 99*
CCOC(=O)N1CCC(NC(=O)c2cc(S(=O)(=O)N3CCOCC3)ccc2F)CC1 | 176 | 1 | 2
COc1cccc(/C=C/C(=O)OCC(=O)NC2CC2)c1 | 368 | 0 | 0
C=CCn1c(C)nnc1SCC(=O)Nc1nc(C)c(C(=O)N(C)C)s1 | 292 | 1 | -4
S=C(N/N=C/c1ccco1)NC1CC2CCC1C2 (configuration not stated) | 216 | 0 | 98*
CCOc1cc(C(=O)CCC(=O)OCC(=O)Nc2ccc(F)cc2)ccc1O | nt | 2 | nt
S=c1nc(-c2ccccc2Br)[nH][nH]1 | 70 | -1 | 99*
Cc1ccc(CNC(=O)CCSCc2ccccc2C)cc1 | 176 | -1 | -1
COc1ccc(-c2noc(CNS(=O)(=O)c3ccccc3)n2)cc1 | 729 | -1 | 1
CCN1/C(=C2\C(=O)N(C)C(=S)N2c2ccccc2)C=Cc2ccccc21 | 446 | -1 | 98*
O=C(CSc1ccccc1)N1CCN(c2ccccc2)CC1 | 372 | -2 | 11
Cc1ccc(C)c(-c2nc3cc(N)ccc3o2)c1 | 387 | -3 | 99*
Cc1ccc(NC(=O)NCc2nc3ccccc3n2C)cc1 | 338 | 3 | 1
CCCCCCNS(=O)(=O)c1ccc(NC(=O)C2CCCO2)cc1 (configuration not stated) | 254 | -5 | -7
CCN1C(=O)c2ccccc2Sc2ccc(C(=O)NCCCN3CCCCC3)cc21 | 225 | 5 | -3
COc1ccc(Nc2cccccc2=O)cc1 | 298 | -2 | 97*
SMILES | T cell HTS | Glyco luc inh | ALR inh
O=C(NCCCN1CCOCC1)c1c(F)c(F)c(F)c(F)c1F | 0 | 2 | -5
CC(C)CCNC(=O)CN(Cc1ccccc1)C(=O)CCC(=O)Nc1ccccn1 | 370 | 3 | -68
CC(=O)OCCCNc1cc(SCc2ccco2)c2nonc2c1[N+](=O)[O-] | 304 | 5 | 90*
COc1ccc(C(=O)N/N=C/c2ccc(N3CCOCC3)o2)cc1OC | 153 | 1 | nt
CCn1nc(C)cc1C(=O)N1CCCC(Nc2ccc(C(C)C)cc2)C1 (configuration not stated) | nt | 2 | nt
COc1ccccc1NC(=O)CSc1sc2c(O)cc(=O)[nH]c2c1C#N | 407 | 0 | 95*
